{
  "source": "paper PMC4449380",
  "about": "(Advances in Therapy, 2015)",
  "key": {"[1]": {"test_system": "breast cancer resistance protein", "details": "in vitro; ref Taisho Pharmaceutical Co., Ltd., data on file; cited from earlier work"}, "[2]": {"assay_type": "in vivo, healthy Japanese males", "details": "co-administered with miglitol", "method_in_brief": "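Randomized open-label crossover in 12 males using six sequences with ≥7-day washout. Single oral doses of luseogliflozin 5 mg, miglitol 50 mg, or both were given before breakfast while hospitalized. Venous blood was drawn pre-dose and 0.25–24 h post-dose. Plasma luseogliflozin was measured by LC–MS/MS (0.05–100 ng/mL). Cmax was derived non-compartmentally. GMR with 90% CI, combination vs alone, used ANOVA with treatment, sequence and timing fixed and subject random.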"}, "[3]": {"assay_type": "in vivo, healthy Japanese males", "method_in_brief": "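Open-label add-on study in 12 males: luseogliflozin 5 mg Day 1, pioglitazone 30 mg Days 2–7, both Day 8, dosed before breakfast. Blood was drawn pre-dose and 0.25–24 h on Days 1, 7 and 8. LC–MS/MS measured luseogliflozin (0.05–100 ng/mL) and pioglitazone with M-III/M-IV (10–2000 ng/mL). […] GMR with 90% CI was by ANOVA with treatment fixed and subject random.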"}, "CYP2C8": {"test_system": "CYP2C8", "details": "in vitro; ref Taisho Pharmaceutical Co., Ltd., data on file; cited from earlier work"}, "[4]": {"assay": "24-h cumulative urinary glucose excretion", "assay_type": "in vivo, healthy Japanese males", "details": "luseogliflozin in combination with an OAD", "method_in_brief": "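Healthy males, 12 per study. Pooled urine was collected for 24 h pre-dose and 0–24 h post-dose, and urine glucose was measured. Glimepiride arm: randomized three-way crossover of single doses (luseogliflozin 5 mg, glimepiride 1 mg, or both) before breakfast, with ≥7-day washout. Metformin arm: same design with 250 mg under fasting. Voglibose arm: add-on design, urine collected Days 1, 7 and 8.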"}, "[5]": {"details": "ref Taisho Pharmaceutical Co., Ltd., data on file; cited from earlier work"}, "Safety assessments": {"assay": "Safety assessments", "assay_type": "in vivo, healthy Japanese males", "method_in_brief": "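Safety was monitored across six single-site studies of 12 healthy males aged 20–39 years, hospitalized during dosing. Adverse events were recorded by nature and frequency, including changes in laboratory values, vital signs and 12-lead ECG. Investigators judged hypoglycemia from symptoms or blood glucose.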"}, "CYP2E1": {"test_system": "CYP2E1", "details": "in vitro; ref Taisho Pharmaceutical Co., Ltd., data on file; cited from earlier work"}, "[6]": {"details": "cited from earlier work"}, "CYP2D6": {"test_system": "CYP2D6", "details": "in vitro; ref Taisho Pharmaceutical Co., Ltd., data on file; cited from earlier work"}, "CYP1A2": {"test_system": "CYP1A2", "details": "in vitro; ref Taisho Pharmaceutical Co., Ltd., data on file; cited from earlier work"}, "OAT3": {"test_system": "OAT3", "details": "in vitro; ref Taisho Pharmaceutical Co., Ltd., data on file; cited from earlier work"}, "P-glycoprotein": {"test_system": "P-glycoprotein", "details": "in vitro; ref Taisho Pharmaceutical Co., Ltd., data on file; cited from earlier work"}, "[7]": {"test_system": "organic cation transporter 2", "details": "in vitro; ref Taisho Pharmaceutical Co., Ltd., data on file; cited from earlier work"}, "CYP2C9": {"test_system": "CYP2C9", "details": "in vitro; ref Taisho Pharmaceutical Co., Ltd., data on file; cited from earlier work"}, "CYP2B6": {"test_system": "CYP2B6", "details": "in vitro; ref Taisho Pharmaceutical Co., Ltd., data on file; cited from earlier work"}, "OAT1": {"test_system": "OAT1", "details": "in vitro; ref Taisho Pharmaceutical Co., Ltd., data on file; cited from earlier work"}, "CYP2A6": {"test_system": "CYP2A6", "details": "in vitro; ref Taisho Pharmaceutical Co., Ltd., data on file; cited from earlier work"}, "CYP3A4": {"test_system": "CYP3A4", "details": "in vitro; ref Taisho Pharmaceutical Co., Ltd., data on file; cited from earlier work"}, "OATP1B1": {"test_system": "OATP1B1", "details": "in vitro; ref Taisho Pharmaceutical Co., Ltd., data on file; cited from earlier work"}},
  "note": "Read-outs that look alike come from different tables or passages of the source.",
  "data": [
    {"smiles": "CCOc1ccc(Cc2cc([C@@H]3S[C@H](CO)[C@@H](O)[C@H](O)[C@H]3O)c(OC)cc2C)cc1", "note": "[Luseogliflozin, (1S)-1,5-Anhydro-1-[5-(4-ethoxybenzyl)-2-methoxy-4-methylphenyl]-1-thio-D-glucitol]", "values": [
      {"measurement": "IC50", "setting": "[1]", "result": "> 100", "unit": "µM"},
      {"measurement": "change in C max of luseogliflozin", "setting": "[2]", "result": "about 15%"},
      {"measurement": "change in C max of luseogliflozin", "setting": "[3]; co-administered with pioglitazone", "result": "about 15%"},
      {"measurement": "IC50", "setting": "CYP2C8", "result": "> 100", "unit": "µM"},
      {"measurement": "UGE compared with luseogliflozin alone", "setting": "[4]", "result": "slightly reduced"},
      {"measurement": "enzymes involved in the metabolism", "setting": "[5]", "result": "cytochrome P450 (CYP) isoforms 3A4/5, 4A11, 4F2, and 4F3B, and UDP-glucuronosyltransferase 1A1"},
      {"measurement": "serious adverse events or adverse events requiring treatment discontinuation", "setting": "Safety assessments; all six studies, luseogliflozin alone or with OADs", "result": "no serious adverse events"},
      {"measurement": "changes in laboratory tests, vital signs, or electrocardiography", "setting": "Safety assessments; all studies", "result": "no clinically relevant changes"},
      {"measurement": "hypoglycemia", "setting": "Safety assessments; any of the studies", "result": "no episodes of hypoglycemia"},
      {"measurement": "adverse events", "setting": "Safety assessments; luseogliflozin administered alone or in combination with the other OADs", "result": "no adverse events"},
      {"measurement": "adverse events", "setting": "Safety assessments; luseogliflozin in combination with glimepiride, mild in severity", "result": "One adverse event (white blood cell urine positive) occurred in one subject"},
      {"measurement": "adverse events", "setting": "Safety assessments; luseogliflozin in combination with metformin (nausea; nausea and headache), mild in severity", "result": "three events occurred in two subjects"},
      {"measurement": "IC50", "setting": "CYP2E1", "result": "> 100", "unit": "µM"},
      {"measurement": "incidence of hypoglycemia", "setting": "[6]; in combination with a sulfonylurea, over 52 weeks", "result": 10.7, "unit": "%"},
      {"measurement": "hemoglobin A1c and fasting plasma glucose", "setting": "[6]; in combination with other classes of OADs for 52 weeks", "result": "significantly reduced"},
      {"measurement": "rate of adverse drug reactions", "setting": "[6]; in combination with other classes of OADs, 52 weeks", "result": "12.4–25.4%"},
      {"measurement": "incidence of hypoglycemia", "setting": "[6]; in combination with other classes of OADs", "result": "0.9–3.4%"},
      {"measurement": "IC50", "setting": "CYP2D6", "result": "> 100", "unit": "µM"},
      {"measurement": "IC50", "setting": "CYP1A2", "result": "> 100", "unit": "µM"},
      {"measurement": "IC50", "setting": "OAT3", "result": "> 100", "unit": "µM"},
      {"measurement": "IC50", "setting": "P-glycoprotein", "result": "> 100", "unit": "µM"},
      {"measurement": "IC50", "setting": "[7]", "result": "> 100", "unit": "µM"},
      {"measurement": "IC50", "setting": "CYP2C9", "result": "> 100", "unit": "µM"},
      {"measurement": "IC50", "setting": "CYP2B6", "result": "> 100", "unit": "µM"},
      {"measurement": "IC50", "setting": "OAT1", "result": "> 100", "unit": "µM"},
      {"measurement": "IC50", "setting": "CYP2A6", "result": "> 100", "unit": "µM"},
      {"measurement": "IC50", "setting": "CYP3A4", "result": "> 100", "unit": "µM"},
      {"measurement": "IC50", "setting": "OATP1B1", "result": "> 100", "unit": "µM"}
    ]},
    {"smiles": "CCc1ccc(CCOc2ccc(CC3SC(=O)NC3=O)cc2)nc1", "note": "(racemic) [Pioglitazone, (±)-5(-)[p(-)[2-(5-ethyl-2-pyridyl)ethoxy]benzyl]-2,4-thiazolidinedione, reference compound]", "values": [
      {"measurement": "decrease in C max and AUC0–24h of pioglitazone", "setting": "[3]; co-administration with luseogliflozin", "result": "about 10%"}
    ]}
  ]
}
